Screening results as filed in PubChem.
PKD1 kinase inh – blocks activity of human protein kinase D1; hit rate 0.056% among 200,000; inhibition, % (concentration not given with the values); Q15139; PKD1 kinase fluorescence polarization assay
GSH fluor – compound fluoresces at 488/530 nm on GSH beads | GSH beads flow cytometry, compound fluorescence 488/530 nm; hits give high values | fluorescence (KMESF) at 10 µM | hit rate 0.25% among 190,000 | AID 1776; in the data active = fluorescence above about 89;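 note: glutathione beads carrying GST-tagged Bcl family fusion proteins plus one bare bead set; values are compound well signal with DMSO vehicle wells as background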
ABCB1 block – blocks JC-1 efflux by human ABCB1 transporter | CCRF-Adr cells, flow cytometry | inhibition, % at 6.6 µM | hit rate 0.067% among 190,000 | AID 1326; in the data active = inhibition above about 40%;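 note: 0% = vehicle and 100% = reference inhibitor; higher value means more JC-1 retained so stronger ABCB1 efflux block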
ABCG2 block – blocks JC-1 efflux by human ABCG2 transporter | IgMXP3 cells, flow cytometry | AID 1325 | inhibition, % at 6.6 µM | hit rate 0.1% among 190,000 | Q9UNQ0;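 active = inhibition above 80%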;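 note: 0% = DMSO and 100% = nicardipine control wells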
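Test system: IgMXP3 cells (ABCG2) mixed with DDAO far-red-labelled CCRF-Adr cells (ABCB1). Reagent: JC-1 transporter substrate. Compound dosing: single test compound dose, 6.6 µM final. Times: 10 min compound exposure, 25 °C. Detection: flow cytometry of retained JC-1 fluorescence. Read-out basis: efflux inhibition in percent versus controls. Controls: nicardipine and DMSO wells.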
Avidin fluor – compound fluoresces at 488/530 nm on avidin beads | hit rate 0.38% among 220,000 | fluorescence (KMESF) at 10 µM | compound fluorescence 488/530 nm, flow cytometry; hits give high values; in the data active = fluorescence above about 47
Lmaj promast – Leishmania major promastigote growth inhibition; Leishmania major promastigotes, resazurin fluorescence viability; inhibition, % at 10 µM; hit rate 9% among 200,000; AID 1063;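 note: promastigotes grown with compound for 44 hours at 28 °C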
* hit, by the source's call; . = no result given. This excerpt belongs to a sample that is enriched for hits. Cut-off read from the data, not from the text of the source, unless noted: active = inhibition above about 50%; inactive = the rest.

SMILES	PKD1 kinase inh	GSH fluor	ABCB1 block	ABCG2 block	Avidin fluor	Lmaj promast
C/C(=N\NC(=O)C(c1ccccc1)c1ccccc1)c1ccccn1	2	13	2	7	3	100*
Cc1nn(C(=O)CNS(=O)(=O)c2ccccc2)c(C)c1Sc1ccc(Cl)cc1	-12	10	-1	-7	13	51*
CC(C)(C)C1CCc2[nH]c3ccccc3c(=O)c2C1 (stereo not given)	3	4	0	6	7	100*
O=C(/C=C/c1ccccc1)N1CCN(CC(O)COc2ccccc2)CC1 (stereo not given)	-1	34	1	12	11	78*
Cc1ccc(Nc2nc(-c3c(C)nc4ccccn34)cs2)cc1	-7	22	-1	27	15	93*
O=C1N=C(N2CCCCC2)SC1=C1CCCC1	16	69	0	2	4	0
O=C(Nc1nc(-c2ccccn2)cs1)c1ccc(Cl)s1	-8	25	1	5	8	100*
CCOC(=O)C1=C(C)NC(SCC(=O)Nc2cc(C)on2)=C(C#N)C1c1cccs1 (stereo not given)	-5	15	0	1	11	60*
CN(Cc1ccccc1)CC(O)COc1ccc(CNCCc2ccncc2)cc1 (stereo not given)	-13	9	0	0	8	90*
Cc1cc(C)c(S(=O)(=O)NC2CCN(Cc3ccccc3)CC2)c(C)c1	.	.	.	.	17	.
COc1ccc(-n2nnnc2S(=O)(=O)Cc2ccc(C(=O)O)cc2)cc1	-3	27	0	5	11	-3
COc1ccc(CN(C)C(=S)Nc2ccc(Cl)cc2)cc1	-4	15	-1	-1	17	-5
COC(=O)C(C(=O)OC)c1ccccc1[N+](=O)[O-]	-6	272*	0	2	7	0
CC(Oc1ccc(Cl)cc1Cl)C(=O)NCCCN1CCOCC1 (stereo not given)	-6	18	-1	-2	3	90*
COC(=O)C1=C(N)Oc2cc(C)n(Cc3cccnc3)c(=O)c2C1c1cc(OC)ccc1OC (stereo not given)	-19	31	-2	-3	6	-7
NS(=O)(=O)c1ccc(N=Nc2c(-c3ccccc3)[nH]n(-c3nc(-c4ccccc4)cs3)c2=O)cc1	-3	16	-1	-11	7	73*
COc1ccc(-c2nc3c4ccccc4[nH]c(=O)n3n2)cc1	-8	24	0	36	16	37
COc1ccccc1/C=C/C=N\N1CCN(Cc2ccccc2Cl)CC1	-7	10	0	7	16	65*
CCOP(=O)(OCC)c1nc(-c2cccc3ccccc23)oc1NCCc1ccc(OC)cc1	-6	5	5	46	15	97*
COc1ccc(C(=O)NNC(=O)CCn2nnc(-c3ccc(C)cc3)n2)cc1OC	2	10	0	-1	23	-4
CCOC(=O)c1c(-c2cccc([N+](=O)[O-])c2)csc1NC(=O)C1CC1	1	79	1	4	11	7
CCC(NC(=O)c1ccccc1NC(=O)c1ccco1)C(=O)O (stereo not given)	2	43	1	7	8	89*
COC(=O)c1ccccc1NC(=S)N(Cc1ccc2c(c1)OCO2)Cc1cc2ccc(OC)cc2[nH]c1=O	-4	16	0	-1	5	58*
CC1CCN(CCCNC(=O)c2cc3sccc3n2C)CC1	-15	11	0	3	35	92*
COc1cc(/C=C/C(=O)c2cccc([N+](=O)[O-])c2)cc(OC)c1OC	-6	9	1	35	4	100*
SMILES	PKD1 kinase inh	GSH fluor	ABCB1 block	ABCG2 block	Avidin fluor	Lmaj promast
Oc1ccc(Cl)cc1-c1cc(-c2ccccc2Cl)[nH]n1	-3	30	0	13	5	14
COc1ccc(CNC(=O)COC(=O)[C@H](Cc2c[nH]c3ccccc23)NC(=O)c2cccs2)cc1	6	14	0	10	6	-2
CCCCn1c(=O)[nH]c(=O)c2c1nc(-c1ccccc1F)n2Cc1ccccc1OC	10	12	5	23	9	41
COc1cccc(NC(=O)Cn2c(=O)c3c(ncn3Cc3ccccc3)n(Cc3ccccc3)c2=O)c1	-4	14	2	1	20	69*
CN(C)c1ccc(P(=O)(OCc2ccccc2)C(O)c2ccccc2)cc1 (stereo not given)	.	.	.	.	12	.
CC1CCN(CC(O)COC2CC(C)CCC2C(C)C)CC1 (stereo not given)	0	13	0	-3	22	90*
CCOC(=O)C1CCN(C(=O)Nc2cc(Cl)cc(Cl)c2)CC1	.	.	.	.	7	.
COc1ccc(NC(=S)N2C3CCC2CC(NC(=O)NC24CC5CC(CC(C5)C2)C4)C3)c(OC)c1 (stereo not given)	-18	31	1	2	7	-3
COc1ccc2cc3cc(C(=O)NCCN4CCc5ccccc5C4)oc3nc2c1	4	15	1	9	9	99*
Cc1oc(-c2ccc3c(c2)OCCO3)cc1C(=O)NC(Cc1ccccc1)C(=O)O (stereo not given)	-5	12	0	3	3	-6
Cc1ccc(NS(=O)(=O)c2cc(NC(=O)c3ccc4c(c3)NC(=O)CS4)ccc2C)c(C)c1	1	15	0	12	10	64*
COc1ccc2cc(/C(C)=N/NC(=S)Nc3cc(S(=O)(=O)N4CCOCC4)ccc3N3CCOCC3)ccc2c1	6	12	-1	-3	12	75*
O=C(/C=C/c1ccc(Cl)cc1)NCc1cccs1	4	9	0	14	14	53*
Cc1nn2c(-c3cccc(NC(=O)c4ccco4)c3)nnc2c2ccccc12	-8	21	0	0	6	101*
CCOC(=O)C1(Cc2cccc(OC)c2)CCN(C2CCOCC2)CC1	3	12	0	0	11	81*
COC(=O)c1ccc(OC(C)C(=O)c2ccc(C)cc2)cc1 (stereo not given)	-9	6	0	1	4	-10
O=C(Nc1cc2c3c(c1)C1CCCC1CN3CC1CCCC21)c1ccccc1 (stereo not given)	1	26	14	38	10	97*
CC(C)Oc1ccc(CCN=C(N)N=C(N)N)cc1Cl	-7	12	0	-3	6	81*
Cn1/c(=N\NC(=O)c2ccccc2Cl)sc2ccccc21	4	13	1	3	9	-4
O=C(Nc1ccccc1C(=O)NC(Cc1ccccc1)C(=O)NC1CCCCC1)c1ccccc1 (stereo not given)	1	12	9	11	15	17
CCOc1ccc(N(CC(=O)NC2CCCC2)C(=O)CSc2nnc(COc3ccccc3)o2)cc1	-8	41	1	2	6	11
CCCCNc1nc2ccccc2n1CC(=O)N1CCc2ccccc2C1	-5	23	2	13	13	70*
Cc1ccc2cc3cc(C(=O)N(CC(=O)NC4CCCC4)c4cccc(C)c4C)sc3nc2c1	4	11	2	6	36	51*
CCOCCCNC(=O)c1ccc(N2CCCC2)c(NS(=O)(=O)c2ccc(C)cc2)c1	4	13	1	1	7	8
COc1ccc(CN(C)C(C)C(=O)Nc2ccc(S(=O)(=O)N3CCCC3)cc2)c(OC)c1OC (stereo not given)	-8	12	1	0	10	27
CC(C)NCC(O)COc1ccc(Br)cc1 (stereo not given)	-2	16	0	-2	9	3
